Source: ChEMBL document CHEMBL2406980, “Non hemolytic short peptidomimetics as a new class of potent and broad-spectrum antimicrobial agents” (Bioorg Med Chem Lett, 2013)
Values after ≈ are worked out from the molar mass of the structure shown. Active and inactive are the calls of the source. The calls are words filed in the database; no cut-off is given here. Where a SMILES comes first, the peptide text is derived from it.

Experiments:
[1] = Hemolytic activity in human RBC after 1 hr; assay type: ADME, cell-based; details: erythrocyte
How it was run: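 Human erythrocytes are exposed to peptide, and HC10 is taken as the peptide concentration producing 10% hemolysis. If no hemolysis is detected at the top concentration tested, twice that maximum is used for the therapeutic index.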

Staphylococcus aureus [2] = assay: Antibacterial activity against methicillin-resistant Staphylococcus aureus CCARM 3095 assessed as growth inhibition after 18 to 20 hrs by broth microdilution method; assay type: functional
Staphylococcus aureus [3] = assay: Antibacterial activity against methicillin-resistant Staphylococcus aureus CCARM 3089 assessed as growth inhibition after 18 to 20 hrs by broth microdilution method; assay type: functional
Staphylococcus aureus [4] = assay: Antibacterial activity against Staphylococcus aureus KCTC 1621 assessed as growth inhibition after 18 to 20 hrs by broth microdilution method; assay type: functional
How it was run: (§1)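 MIC by broth microdilution against a four-strain panel: E. coli and P. aeruginosa (Gram-negative), S. epidermidis and S. aureus (Gram-positive). Values are given in mass and molar units. Where no activity occurs at the top concentration, twice that maximum is used in the geometric-mean MIC calculation.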

Escherichia coli [5] = assay: Antibacterial activity against Escherichia coli KCTC 1682 assessed as growth inhibition after 18 to 20 hrs by broth microdilution method; assay type: functional; how it was run: as §1
Staphylococcus aureus [6] = assay: Antibacterial activity against Staphylococcus aureus KCTC 1621 assessed as obvious disruption of cellular structure at 10 X MIC after 1 hr by transmission electron microscopic analysis; assay type: functional, organism-based
How it was run: (§2)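 Peptide-treated E. coli and S. aureus are negatively stained and examined by transmission electron microscopy for cell rupture and release of internal material. Comparisons are made with untreated cells, with LL-37 as a positive lysis control.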

Staphylococcus aureus [7] = assay: Antibacterial activity against methicillin-resistant Staphylococcus aureus CCARM 3090 assessed as growth inhibition after 18 to 20 hrs by broth microdilution method; assay type: functional
[8] = test system: Staphylococcus epidermidis; assay: Antibacterial activity against Staphylococcus epidermidis KCTC 1917 assessed as growth inhibition after 18 to 20 hrs by broth microdilution method; assay type: functional; how it was run: as §1
Escherichia coli [9] = assay: Antibacterial activity against Escherichia coli KCTC 1682 assessed as obvious disruption of cellular structure at 10 X MIC after 1 hr by transmission electron microscopic analysis; assay type: functional, organism-based; how it was run: as §2
Pseudomonas aeruginosa = assay: Antibacterial activity against Pseudomonas aeruginosa KCTC 1637 assessed as growth inhibition after 18 to 20 hrs by broth microdilution method; assay type: functional; how it was run: as §1
Staphylococcus aureus [10] = assay: Antibacterial activity against Staphylococcus aureus KCTC 1621 assessed as growth inhibition at 50 ug/ml preincubated with trypsin for 1 hr followed by 18 to 20 hrs incubation in bacterial culture by broth microdilution method; assay type: functional, organism-based
How it was run: (§3)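 Peptides are pretreated with trypsin, then residual antibacterial activity is measured by broth microdilution. Remaining intact peptide at each degradation time is followed separately by analytical RP-HPLC after trypsin treatment.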

Escherichia coli [11] = assay: Antibacterial activity against Escherichia coli KCTC 1682 assessed as growth inhibition at 50 ug/ml preincubated with trypsin for 1 hr followed by 18 to 20 hrs incubation in bacterial culture by broth microdilution method; assay type: functional, organism-based; how it was run: as §3

Compound	HC10 [1]	MIC (Staphylococcus aureus [2])	MIC (Staphylococcus aureus [3])	MIC (Staphylococcus aureus [4])	MIC (Escherichia coli [5])	Activity (Staphylococcus aureus [6])	MIC (Staphylococcus aureus [7])	MIC [8]	Activity (Escherichia coli [9])	MIC (Pseudomonas aeruginosa)	growth inhibition (GI) (Staphylococcus aureus [10])	growth inhibition (GI) (Escherichia coli [11])
N=C(N)NCCC[C@H](NC(=O)[C@H](Cc1c[nH]c2ccccc12)NC(=O)[C@H](CCCNC(=N)N)NC(=O)[C@@H](N)Cc1c[nH]c2ccccc12)C(N)=O (H-WRWR-NH2)	> 364.5 µM	–	–	–	–	–	–	–	–	–	–	–
CC[C@H](C)[C@H](NC(=O)[C@H](CCCCN)NC(=O)[C@H](CCC(=O)O)NC(=O)[C@H](CCCCN)NC(=O)[C@H](CO)NC(=O)[C@H](CCCCN)NC(=O)[C@H](CCCNC(=N)N)NC(=O)[C@H](Cc1ccccc1)NC(=O)[C@H](Cc1ccccc1)NC(=O)[C@H](CC(=O)O)NC(=O)CNC(=O)[C@H](CC(C)C)NC(=O)[C@@H](N)CC(C)C)C(=O)NCC(=O)N[C@@H](CCCCN)C(=O)N[C@@H](CCC(=O)O)C(=O)N[C@@H](Cc1ccccc1)C(=O)N[C@@H](CCCCN)C(=O)N[C@@H](CCCNC(=N)N)C(=O)N[C@H](C(=O)N[C@H](C(=O)N[C@@H](CCC(N)=O)C(=O)N[C@@H](CCCNC(=N)N)C(=O)N[C@H](C(=O)N[C@@H](CCCCN)C(=O)N[C@@H](CC(=O)O)C(=O)N[C@@H](Cc1ccccc1)C(=O)N[C@@H](CC(C)C)C(=O)N[C@@H](CCCNC(=N)N)C(=O)N[C@@H](CC(N)=O)C(=O)N[C@@H](CC(C)C)C(=O)N[C@H](C(=O)N1CCC[C@H]1C(=O)N[C@@H](CCCNC(=N)N)C(=O)N[C@H](C(=O)N[C@@H](CCC(=O)O)C(=O)N[C@@H](CO)C(=O)O)[C@@H](C)O)C(C)C)[C@@H](C)CC)C(C)C)[C@@H](C)CC [CATHELICIDIN]	36.7 µM	> 7.1 µM	> 7.1 µM	3.6 µM (≈ 16.2 µg/mL)	7.1 µM (≈ 31.9 µg/mL)	Active	> 7.1 µM	14.2 µM (≈ 63.8 µg/mL)	Active	7.1 µM (≈ 31.9 µg/mL)	–	–
H-WRWRWR-NH2 [listing 1 of 2 here]	> 245.2 µM	–	–	–	–	–	–	–	–	–	–	–
NC(=O)[C@H](CCCN=C(N)N)NC(=O)[C@H](Cc1c[nH]c2ccccc12)NC(=O)[C@@H](N)CCCN=C(N)N (H-Arg-Trp-Arg-NH2)	> 495.8 µM	–	–	> 124 µM	> 124 µM	–	–	> 124 µM	–	> 124 µM	–	–
N=C(N)NCCC[C@H](NC(=O)[C@H](Cc1c[n+](CCCC2CCCCC2)cn1CCCC1CCCCC1)NC(=O)[C@@H](N)CCCNC(=N)N)C(N)=O	> 357.8 µM	5.2 µM	5.2 µM	5.6 µM	5.6 µM	Active	5.2 µM	5.6 µM	Active	11.2 µM	Active	Active
N=C(N)NCCC[C@H](NC(=O)[C@@H](N)Cc1c[n+](CCCC2CCCCC2)cn1CCCC1CCCCC1)C(N)=O	> 457.6 µM	14.3 µM	14.3 µM	14.3 µM	> 114 µM	–	28.6 µM	14.3 µM	–	57.2 µM	Active	Active
N=C(N)NCCC[C@H](NC(=O)[C@H](CCCNC(=N)N)NC(=O)[C@@H](N)Cc1c[n+](CCCC2CCCCC2)cn1CCCC1CCCCC1)C(N)=O	> 357.7 µM	5.6 µM	5.6 µM	2.8 µM	5.6 µM	Active	5.6 µM	2.8 µM	Active	11.2 µM	Active	Active
H-WRWRWR-NH2 [listing 2 of 2 here]	–	–	–	7.7 µM	3.8 µM	–	–	7.7 µM	–	15.3 µM	–	–
N=C(N)NCCC[C@H](NC(=O)[C@H](Cc1cncn1CCCC1CCCCC1)NC(=O)[C@@H](N)CCCNC(=N)N)C(N)=O	> 432.9 µM	54.1 µM (≈ 32 µg/mL)	54.1 µM (≈ 32 µg/mL)	13.5 µM (≈ 7.98 µg/mL)	108 µM (≈ 63.9 µg/mL)	–	> 54.1 µM	13.5 µM (≈ 7.98 µg/mL)	–	108 µM (≈ 63.9 µg/mL)	inactive	inactive
N=C(N)NCCC[C@H](NC(=O)[C@@H](N)CCCNC(=N)N)C(=O)N[C@@H](Cc1c[n+](CCCC2CCCCC2)cn1CCCC1CCCCC1)C(N)=O	> 358 µM	5.6 µM	5.6 µM	5.6 µM	5.6 µM	–	11.2 µM	5.6 µM	–	11.2 µM	Active	Active
CC[C@H](C)[C@H](NC(=O)CN)C(=O)NCC(=O)N[C@@H](C)C(=O)N[C@H](C(=O)N[C@@H](CC(C)C)C(=O)N[C@@H](CCCCN)C(=O)N[C@H](C(=O)N[C@@H](CC(C)C)C(=O)N[C@H](C(=O)N[C@H](C(=O)NCC(=O)N[C@@H](CC(C)C)C(=O)N1CCC[C@H]1C(=O)N[C@@H](C)C(=O)N[C@@H](CC(C)C)C(=O)N[C@H](C(=O)N[C@@H](CO)C(=O)N[C@@H](Cc1c[nH]c2ccccc12)C(=O)N[C@H](C(=O)N[C@@H](CCCCN)C(=O)N[C@@H](CCCNC(=N)N)C(=O)N[C@@H](CCCCN)C(=O)N[C@@H](CCCNC(=N)N)C(=O)N[C@@H](CCC(N)=O)C(=O)N[C@@H](CCC(N)=O)C(N)=O)[C@@H](C)CC)[C@@H](C)CC)[C@@H](C)O)[C@@H](C)O)C(C)C)C(C)C	–	–	–	–	–	–	–	–	–	–	inactive	inactive
NC(=O)[C@H](CCCN=C(N)N)NC(=O)[C@H](Cc1c[nH]c2ccccc12)NC(=O)[C@H](CCCN=C(N)N)NC(=O)[C@@H](N)Cc1c[nH]c2ccccc12 (H-WRWR-NH2)	–	–	–	45.6 µM (≈ 32 µg/mL)	45.6 µM (≈ 32 µg/mL)	–	–	11.4 µM (≈ 8 µg/mL)	–	45.6 µM (≈ 32 µg/mL)	–	–
